What is called inhibition is the share of the control response that was lost under treatment. Higher therefore signals a response far below the control. A word on the Ki: it is the dissociation constant of the complex between target and ligand, obtained from inhibition or displacement. A word on the IC50: it is the midpoint of a concentration-inhibition curve. A higher IC50 goes with a need for much substance.

From ChEMBL document CHEMBL2311301, “Design, synthesis and characterization of novel 1,2-benzisothiazol-3(2H)-one and 1,3,4-oxadiazole hybrid derivatives: potent inhibitors of Dengue and West Nile virus NS2B/NS3 proteases” (Bioorg Med Chem, 2013) come the findings set out here.

Assay [1] concerns West Nile virus. The experiment in a line: Inhibition of WNV NS2B/NS3 protease using Bz-Nle-Lys-Arg-Arg-AMC as substrate at 25 uM by spectrofluorometric analysis relative to control. The gist of the method:
(§1)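 Protease (DENV2 NS2B-NS3pro 25 nM; WNV NS2B-NS3pro with 5-residue linker 28 nM) incubated with inhibitor in DMSO, 15 min at 37 °C, in 200 mM Tris·HCl pH 9.5, 6 mM NaCl, 30% glycerol. Reaction started with 5.0 μM substrate. AMC release read at ex 380/em 460 nm. No-protease background subtracted; no-inhibitor control taken as 100%. Triplicates.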

The test system of assay [2] is West Nile virus. The experiment in a line: Inhibition of WNV NS2B/NS3 protease using Bz-Nle-Lys-Arg-Arg-AMC as substrate at 10 uM by spectrofluorometric analysis relative to control. An outline of the steps:
as §1

For assay [3], the system named is dengue virus type 2. The experiment in a line: Inhibition of DENV2 NS2B/NS3 protease expressed in Escherichia coli Top 10 F' using Bz-Nle-Lys-Arg-Arg-AMC as substrate at 25 uM by spectroflorometer analysis relative to control. An outline of the steps:
as §1

The test system of assay [4] is dengue virus type 2. Kind of assay: Inhibition of DENV2 NS2B/NS3 protease expressed in Escherichia coli Top 10 F' using Bz-Nle-Lys-Arg-Arg-AMC as substrate at 10 uM by spectroflorometer analysis relative to control. The gist of the method: as §1
Assay [5] can be described thus: Competitive inhibition of DENV2 NS2B/NS3 protease expressed in Escherichia coli Top 10 F' using Bz-Nle-Lys-Arg-Arg-AMC as substrate by Michaelis-Menten equation analysis. Also noted: species or system dengue virus type 2. An outline of the steps: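 DENV2 NS2B-NS3pro construct (NS2B hydrophilic cofactor joined to NS3 protease via Q-R), 25 nM, in 200 mM Tris·HCl pH 9.5, 6 mM NaCl, 30% glycerol, 0.1% CHAPS at 37 °C. Inhibitor at 0, 1.0, 3.0 and 5.0 μM; substrate 0-50 μM; started with enzyme. Initial rates from AMC fluorescence (ex 380/em 460 nm) every 1.5 min, under 5% conversion. Duplicates, repeated three times. Ki from secondary plot of Km,app against inhibitor.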

A short description of assay [6]: Inhibition of WNV NS2B/NS3 protease using Bz-Nle-Lys-Arg-Arg-AMC as substrate by spectrofluorometric analysis relative to control. Also noted: species or system West Nile virus. The gist of the method: (§2)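 IC50 run in the same single-point format (DENV2 protease 25 nM, WNV protease 28 nM; 15 min preincubation at 37 °C, pH 9.5 Tris buffer, 5.0 μM substrate, fluorescence ex 380/em 460 nm). Twelve inhibitor levels from 10 nM to 25 μM. IC50 from a sigmoidal fit of activity relative to the no-inhibitor control. Triplicates.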

Assay [7] in a line: Inhibition of DENV2 NS2B/NS3 protease expressed in Escherichia coli Top 10 F' using Bz-Nle-Lys-Arg-Arg-AMC as substrate by spectroflorometer analysis relative to control. Set-up: species or system dengue virus type 2. An outline of the steps: as §2

Take `COc1ccc(Cc2nnc(C(Cc3ccccc3)n3sc4ccccc4c3=O)o2)cc1` (centres undefined): the inhibition in assay [1] came out at 34.9%; in assay [2], 24.2%; in assay [3] it was 38.6%; in assay [4], 28.5%.
Take `CCCc1nnc(C(Cc2ccccc2)n2sc3ccccc3c2=O)o1` (centres undefined): the inhibition in assay [1] worked out at 46.2%; in assay [2] it was 34.9%; in assay [3], 36.7%; in assay [4], 25.6%.
With `O=c1c2ccccc2sn1Cc1nnc(Cc2ccccc2)o1`, the inhibition is 14.7% in assay [1], 8.27% in assay [2], 16.4% in assay [3] and 3.56% in assay [4].
As to `O=c1c2ccccc2sn1C(Cc1ccccc1)c1nnc(-c2ccncc2)o1` (centres undefined), the inhibition in assay [1] was 72.7%; in assay [2], 63.1%; in assay [3], 70.9%; in assay [4] it was 62.4%.
For `N#Cc1ccc(-c2nnc(C(Cc3ccccc3)n3sc4ccccc4c3=O)o2)cc1` (centres undefined) the same measures were 70.9%, 63.6%, 72.9% and 63.9%.
Turning to `O=c1c2ccccc2sn1C(Cc1ccccc1)c1nnc(-c2ccc(Cl)cc2)o1` (centres undefined), the inhibition in assay [1] was 63.2%; in assay [2] it was 53.5%; in assay [3] it was 70.5%; in assay [4] it was 53.2%.
On to `COc1ccc(-c2nnc(C(Cc3ccccc3)n3sc4ccccc4c3=O)o2)cc1` (centres undefined), for which the inhibition constant Ki in assay [5] came out at 3.61 µM. The IC50 in assay [6] is 4.22 µM; in assay [7], 3.75 µM. Also, the inhibition was found to be 73.4% in assay [1], 68.6% in assay [2], 80% in assay [3] and 65.5% in assay [4].
As for `O=c1c2ccccc2sn1Cc1nnc(-c2cccc(Cl)c2)o1`, the inhibition in assay [1] was determined as 9.15%; in assay [2] it was 6.15%; in assay [3], 16.7%; in assay [4], 5.21%.
In the case of `Cc1nnc(C(Cc2ccccc2)n2sc3ccccc3c2=O)o1` (centres undefined), the inhibition is 40.4% in assay [1], 22.3% in assay [2], 31.6% in assay [3] and 20% in assay [4].
Take `O=c1c2ccccc2sn1C(Cc1ccccc1)c1nnc(-c2cccc(F)c2)o1` (centres undefined): the inhibition amounted to 38.9% in assay [1], 30.4% in assay [2], 50.9% in assay [3] and 39% in assay [4].
Regarding `CCc1nnc(C(Cc2ccccc2)n2sc3ccccc3c2=O)o1` (centres undefined), the inhibition was 44.3% in assay [1], 25.1% in assay [2], 34.2% in assay [3] and 22.5% in assay [4].
With `O=c1c2ccccc2sn1C(Cc1ccccc1)c1nnc(-c2cccc(Cl)c2)o1` (centres undefined), the inhibition in assay [1] was determined as 43.1%; in assay [2], 29%; in assay [3], 42.1%; in assay [4] it was 34.3%.
As to `O=c1c2ccccc2sn1C(Cc1ccccc1)c1nnc(-c2ccccc2)o1` (centres undefined), the inhibition in assay [1] came out at 64.1%; in assay [2], 51.7%; in assay [3], 69.2%; in assay [4], 56.7%.
In the case of `COc1ccc(Cc2nnc(Cn3sc4ccccc4c3=O)o2)cc1`, the inhibition in assay [1] worked out at 8.68%; in assay [2] it was 5.96%; in assay [3], 7.9%; in assay [4] it was 5.27%.
Regarding `O=c1c2ccccc2sn1C(Cc1cccc(F)c1)c1nnc(-c2cccc(Cl)c2)o1` (centres undefined), the inhibition in assay [1] is 35.6%; in assay [2] it was 27.4%; in assay [3] it was 31.6%; in assay [4] it was 16%.
For the compound `O=c1c2ccccc2sn1Cc1nnc(-c2cccc(F)c2)o1`, the inhibition in assay [1] was 10.1%; in assay [2], 7.68%; in assay [3] it was 9.11%; in assay [4], 3.24%.
Consider `O=c1c2ccccc2sn1C(Cc1ccccc1)c1nnc(-c2cccnc2)o1` (centres undefined), for which the inhibition is 62.5% in assay [1], 55.8% in assay [2], 70% in assay [3] and 58.1% in assay [4].
Turning to `CCOc1ccc(-c2nnc(C(Cc3ccccc3)n3sc4ccccc4c3=O)o2)cc1` (centres undefined), the inhibition in assay [1] came to 71.8%; in assay [2], 56.1%; in assay [3], 61.3%; in assay [4], 40.6%.
Take `O=c1c2ccccc2sn1C(Cc1ccccc1)c1nnc(Cc2ccccc2)o1` (centres undefined): the inhibition amounted to 30.1% in assay [1], 20.5% in assay [2], 31.2% in assay [3] and 22.4% in assay [4].
For `O=c1c2ccccc2sn1C(Cc1ccccc1)c1nnc(-c2ccco2)o1` (centres undefined), the inhibition came to 57.7% in assay [1], 44.3% in assay [2], 64.7% in assay [3] and 52.3% in assay [4].
For the compound `COc1ccc(Cc2nnc(C(C)n3sc4ccccc4c3=O)o2)cc1` (centres undefined), the inhibition is 9.79% in assay [1], 4.17% in assay [2], 17.8% in assay [3] and 8.08% in assay [4].
Take `O=c1c2ccccc2sn1C(CCc1ccccc1)c1nnc(-c2cccc(Cl)c2)o1` (centres undefined): the inhibition in assay [1] was determined as 33.9%; in assay [2] it was 23.9%; in assay [3] it was 35%; in assay [4] it was 26.1%.
The like results for `O=c1c2ccccc2sn1C(Cc1ccccc1)c1nnc(-c2cccs2)o1` (centres undefined) were, in that order, 59.7%, 43.7%, 69.8% and 52.3%.
`O=c1c2ccccc2sn1C(Cc1ccccc1)c1nnc(-c2ccc(F)cc2)o1` (centres undefined): the inhibition in assay [1] was determined as 59.1%; in assay [2], 51.1%; in assay [3], 75.7%; in assay [4], 60.3%.
